Measured values taken from ChEMBL document CHEMBL1128222, “Novel inhibitors for multidrug resistance: 1,3,5-triazacycloheptanes” (J Med Chem, 1995).

How the values were obtained:
Mus musculus [1] = assay: Evaluation of ILS percentage of mice upon intraperitoneal injection of VBL at a concentration of 0.2 mg/kg; assay type: functional; details: ip
Procedure, shortened: (§1)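 Female CD2F1 mice, 5 per group, were inoculated i.p. with 1.0 × 10^6 P388/ADR cells on day 0. VBL was given by i.p. injection and/or the test agent orally on days 1-4 and 6-8. Read-out was survival days (average ± SD) and ILS (%) against the untreated group, with P < 0.05 by Student's t-test or a two-sample test with Welch's correction.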

Mus musculus [2] = assay: In vivo evaluation for the inhibitory activity against drug sensitive P388 cells (P388/S) cells bearing mice at a concentration of 0.2 mg/kg
Mus musculus [3] = assay: Evaluation of Survival of mice upon intraperitoneal injection of VBL at a concentration of 0.2 mg/kg; assay type: functional; details: ip; procedure, shortened: as §1
Mus musculus [4] = assay: In vivo evaluation for the inhibitory activity against drug sensitive P388 cells (P388/S) cells bearing mice at dose 0.2 mg/kg; assay type: functional
Procedure, shortened: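 Mice were implanted with 1 × 10^6 P388/S cells on day 0 and given VBL by i.p. injection on days 1-4 and 6-8. Survival days (average ± SD) and ILS (%) were compared with the untreated group, with P < 0.05 by Student's t-test or Welch-corrected two-sample test.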

Mus musculus [5] = assay: Evaluation of Survival of mice upon oral administration on days 1-4 and 6-8 at a concentration of 40 mg/kg; assay type: functional; procedure, shortened: as §1
Mus musculus [6] = assay: Evaluation of ILS percentage of mice upon oral administration on days 1-4 and 6-8 at a concentration of 40 mg/kg; assay type: functional; procedure, shortened: as §1
P388/S = assay: In vitro relative vinblastin uptake into P388/s (murine leukemia) cells following 10 uM treatment.; assay type: functional, Mus musculus
Procedure, shortened: (§2)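 10^6 P388/S or P388/ADR cells in 1 mL of 20 mM Hepes-buffered medium, pH 7.4. They are incubated with 4.6 kBq [3H]vinblastine with or without 10 μM compound (DMSO final 1%) at 37 °C for 30 min. Cells are then chilled, pelleted at 2 °C and washed twice in cold PBS. They are solubilized in NaOH and counted. The value is uptake relative to untreated cells.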

P388/ADR = assay: In vitro relative vinblastin uptake into P388/ADR (murine leukemia/multidrug resistant) cells following 10 uM treatment.; assay type: functional, Mus musculus; procedure, shortened: as §2

`CC[C@]1(O)C[C@@H]2CN(CCc3c([nH]c4ccccc34)[C@@](C(=O)OC)(c3cc4c(cc3OC)N(C)[C@H]3[C@@](O)(C(=O)OC)[C@H](OC(C)=O)[C@]5(CC)C=CCN6CC[C@]43[C@@H]65)C2)C1` [VINBLASTINE] was tested, and the ILS at 0.2 mg/kg (Mus musculus [1]) was 89%, the Survival days (Mus musculus [2]) was 15.5 and the ILS at 0.2 mg/kg (Mus musculus [3]) was 14.6%. The Survival days (Mus musculus [4]) was 15.5.

With `CSC1=NC(=O)N(Cc2ccc(Cl)cc2)CCN1Cc1ccc(Cl)cc1` the Survival days (Mus musculus [5]) was 10, the ILS at 40 mg/kg (Mus musculus [6]) was 4.2% and the Relative uptake (P388/S) was 1.28. The Relative uptake (P388/ADR) was 6.87.
